Kir21 block – Kir2.1 (mouse) channel inhibition | P35561 | AID 1672 | actives 0.85% (n = 310,000) | B-score at 10 µM | HEK293-Kir2.1, FluxOR thallium flux fluorescence; active compounds read low;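 active = fluorescence ratio B-score at or below minus 3 SD of library scores, with starting-brightness B-score within 2 SD, cut at about -4.2 in these data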;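 note: channel flux triggered by added potassium and thallium sulfate stimulus; B-score of peak minus minimum fluorescence over baseline after thallium stimulus; more negative B-score means stronger Kir2.1 block with less thallium influx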
KCNK9 block – human KCNK9 channel inhibition | HEK293 KCNK9, FluxOR thallium flux fluorescence; active compounds read low | B-score at 10 µM | actives 1.2% (n = 310,000) | Q9NPC2;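 active = ratio B-score over 3 SD below the library mean, with starting fluorescence within 5 SD of its mean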;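 note: negative B-score means less thallium flux so channel inhibition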
KCNK3 block – human KCNK3 channel inhibition, primary screen; CHO-KCNK3 thallium flux, FluxOR fluorescence; active compounds read low; actives 0.84% (n = 340,000); B-score at 10 µM; AID 602410;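 active = B-score under library mean minus 4 SD, starting fluorescence ratio at most library mean plus 5 SD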;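 note: more negative B-score means stronger inhibition of thallium flux through KCNK3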
hERG rescue – compounds protecting human hERG from proarrhythmic drug block. CHO-hERG, FluxOR thallium flux, dofetilide IC70 present. activation (rescue from dofetilide block), less the hit threshold, % at 10 µM. actives 0.51% (n = 310,000). AID 1511;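 active = activation above the mean of controls blocked by dofetilide plus 5 SD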;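 note: thallium influx through hERG after potassium depolarization seen as dye fluorescence rise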
Target sequence (Q12809 whole entry, looked up): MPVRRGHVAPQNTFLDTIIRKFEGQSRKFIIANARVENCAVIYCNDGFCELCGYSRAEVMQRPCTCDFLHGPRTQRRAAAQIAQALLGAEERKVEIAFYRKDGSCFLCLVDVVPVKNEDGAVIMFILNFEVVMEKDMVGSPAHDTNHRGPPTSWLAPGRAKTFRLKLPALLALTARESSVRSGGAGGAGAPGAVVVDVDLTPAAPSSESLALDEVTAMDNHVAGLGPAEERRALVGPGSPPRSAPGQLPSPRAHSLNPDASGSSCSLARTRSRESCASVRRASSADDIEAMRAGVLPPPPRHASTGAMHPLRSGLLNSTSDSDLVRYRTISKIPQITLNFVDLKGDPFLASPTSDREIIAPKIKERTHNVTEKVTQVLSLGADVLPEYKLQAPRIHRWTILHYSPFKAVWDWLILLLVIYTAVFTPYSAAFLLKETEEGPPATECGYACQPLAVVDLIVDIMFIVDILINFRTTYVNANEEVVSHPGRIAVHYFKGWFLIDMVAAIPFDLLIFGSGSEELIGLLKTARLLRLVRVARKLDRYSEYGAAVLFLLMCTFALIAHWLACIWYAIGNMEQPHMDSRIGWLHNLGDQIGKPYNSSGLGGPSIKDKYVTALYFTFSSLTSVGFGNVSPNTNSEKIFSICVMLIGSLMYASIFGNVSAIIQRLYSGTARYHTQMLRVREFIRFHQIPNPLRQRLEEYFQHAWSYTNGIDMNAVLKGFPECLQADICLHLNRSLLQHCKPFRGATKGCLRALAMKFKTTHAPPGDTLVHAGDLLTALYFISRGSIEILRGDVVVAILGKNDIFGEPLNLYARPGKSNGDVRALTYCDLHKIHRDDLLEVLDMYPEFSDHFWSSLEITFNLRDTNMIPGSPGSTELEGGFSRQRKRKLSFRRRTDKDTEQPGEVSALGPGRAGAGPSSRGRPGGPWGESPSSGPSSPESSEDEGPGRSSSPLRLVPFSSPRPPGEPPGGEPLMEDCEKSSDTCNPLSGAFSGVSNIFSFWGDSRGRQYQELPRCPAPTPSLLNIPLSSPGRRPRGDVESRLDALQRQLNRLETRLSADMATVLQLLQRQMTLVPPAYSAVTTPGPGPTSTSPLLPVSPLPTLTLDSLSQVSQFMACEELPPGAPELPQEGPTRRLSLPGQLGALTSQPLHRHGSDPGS
KCNQ1 inh – human KCNQ1 channel inhibition; actives 1.3% (n = 310,000); AID 2642; P51787; B-score at 10 µM; CHO-K1 KCNQ1, FluxOR thallium flux fluorescence; active compounds read high;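 active = compounds whose thallium flux B-score, printed positive for inhibition, exceeds three library SD while starting fluorescence stays within three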;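 note: channel opened by potassium depolarization with thallium stimulus after 20 min compound exposure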
KCNQ1 act – human KCNQ1 channel potentiation or activation; P51787; CHO-K1 KCNQ1, thallium flux FluxOR fluorescence; active compounds read high; B-score at 10 µM; actives 0.35% (n = 310,000); AID 2648;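 active = fluorescence ratio B-score, a plate-corrected score, at least three library SD, with initial intensity B-score within 5 SD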
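System: Stable KCNQ1 CHO-K1 line | Incubation: 90 min dye loading and 20 min compound exposure, both at room temperature | Measure: Ratio B score | Medium: Assay buffer for compound exposure, DMSO matched across wells | Compound dosing: Single-concentration screen | Probe or stimulus: K+/Tl+ depolarizing stimulus | Measured by: Kinetic FluxOR fluorescence, 10 s baseline plus 110 s post-stimulus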
Large screens that a line does not name were inactive. Compounds with a hit are over-represented: about 3.7% of the library has one in this group of screens.

O=C(Nc1cc([N+](=O)[O-])ccc1Cl)C(Sc1ccccc1)c1ccccc1 (stereo unspecified)	KCNK9 block -7.1
O=C(NCc1ccco1)c1ccccc1NS(=O)(=O)c1ccc(Cl)s1	none
Fc1ccc(C2CCNCC2COc2ccc3c(c2)OCO3)cc1 (stereo unspecified)	Kir21 block -6.5
N/C(Cc1nc(-c2ccc(Br)cc2)cs1)=N\O	none
CCOC(=O)/C(=C/C=C1\Sc2cc(C)c(C)cc2N1CC)C(C)=O	KCNQ1 inh 13
N=C1/C(=C\c2coc3ccccc3c2=O)C(=O)N=C2SC(c3ccncc3)=NN12	KCNQ1 inh 16
O=C(CN1CCOCC1)Nc1ccc(Cl)c(Cl)c1	hERG rescue 5.9
Cn1c(=N)n(CC(O)c2cccc3ccccc23)c2ccccc21 (stereo unspecified)	Kir21 block -4.4
COC(=O)c1ccccc1-c1ccc(/C=N/Nc2nc(N3CCCC3)nc(N3CCCC3)n2)o1	KCNQ1 inh 6
Oc1ccc(C[C@H]2CNCCN2CCC23CC4CC(CC(C4)C2)C3)cc1	KCNQ1 inh 6
Cn1nc([N+](=O)[O-])c(C(C#N)c2nc3ccccc3n2C)c(Cl)c1=O (stereo unspecified)	KCNQ1 inh 6
Cc1nc(NCCc2ccc(O)cc2)c2nnn(Cc3ccccc3)c2n1	hERG rescue 9.1
NC(=O)CCn1c2ccccc2c2ccccc21	none
CC(C)N1CCc2c(sc(NC(=O)c3cc(-c4cccs4)nc4ccccc34)c2C(N)=O)C1	KCNK9 block -6.9
O=C(CN1CCC(C(O)(c2ccccc2)c2ccccc2)CC1)Nc1ccccc1	Kir21 block -4.8
Cc1ccc([C@@H]2[C@@H]3C(=O)N(C)C(=O)[C@@H]3[C@@H]3C(=O)Nc4ccccc4C(=O)N23)cc1	none
CCCn1c(=N)n(CC(O)c2ccc(C)cc2)c2ccccc21 (stereo unspecified)	Kir21 block -6
Cc1ccc(S(=O)(=O)N2CCOCC2)cc1NC(=O)COC(=O)Cc1ccccc1	none (no result: Kir21 block, KCNK9 block, hERG rescue, KCNQ1 inh, KCNQ1 act)
Cn1c(-c2cccc(Br)c2)cnc1NCc1ccccc1O	Kir21 block -6.2
COc1cc(C)c(C)cc1S(=O)(=O)n1c(C)nc2ccccc21	Kir21 block -5.1
Cc1[nH]c2ccc(F)cc2c1CCN(Cc1ccncc1)C(=S)Nc1ccccc1	none
CN(Cc1ccc(Br)s1)C(=O)CNC(=O)c1ccc2c(c1)OCO2	none (no result: Kir21 block, KCNK9 block, hERG rescue, KCNQ1 inh, KCNQ1 act)
Cc1ccc(C23CC4CC(CC(CN)(C4)C2)C3)cc1	Kir21 block -5.9
O=C(COC(=O)CCC1CCCC1)Nc1ccc(F)cc1Cl	none (no result: Kir21 block, KCNK9 block, hERG rescue, KCNQ1 inh, KCNQ1 act)
COc1cc(/C=C2/C(=O)ON=C2c2ccccc2)ccc1O	Kir21 block -4.8
COc1cccc2sc(Nc3nc(-c4cc5ccccc5oc4=O)cs3)nc12	KCNK9 block -7.3
CC(=O)c1cccc(N(CC(=O)Nc2ccc(S(=O)(=O)N3CCOCC3)cc2)S(C)(=O)=O)c1	none
CCOC(=O)c1ccc(NC(=O)c2c(Cl)cc(C)nc2C)cc1	none
CC12CCC(C(=O)OC3CCCCC3)(OC1=O)C2(C)C (stereo unspecified)	hERG rescue 5.8
CCOc1ccc(NC(=O)c2c(NC(=O)CNCCN3CCOCC3)sc3c2CCC3)cc1	none
COc1cccc(C(=O)CSc2nnc(-c3cc(OC)cc(OC)c3)o2)c1	hERG rescue 6.2
CC1CCCC(NC(=O)COC(=O)c2n[nH]c3ccccc23)C1C (stereo unspecified)	none (no result: Kir21 block, KCNK9 block, hERG rescue, KCNQ1 inh, KCNQ1 act)
Cn1nc(C(F)(F)F)c(/C=N/OC(=O)c2ccccc2)c1Sc1ccc(Cl)cc1	none
CCNC(=S)NNC(=O)c1cc(-c2cccnc2)nc2ccccc12	none
O=C1OCC2=C1C(c1ccc(F)cc1)Sc1ccccc1N2 (stereo unspecified)	hERG rescue 6.0
O=C(NCCOC(=O)c1ccccc1)c1ccc([N+](=O)[O-])cc1	none
COc1ccc(NC(=O)CN2C(=O)NC(C)(c3ccc(C)cc3)C2=O)c([N+](=O)[O-])c1 (stereo unspecified)	none
O=[N+]([O-])/C=C\c1ccc(N2CCCC2)c(F)c1	KCNK3 block -9.6
Cc1nnc(SCC(=O)Nc2cccc(S(=O)(=O)N(C)c3ccccc3)c2)s1	KCNQ1 inh 6
O=S(=O)(Nc1ccc(Cl)cc1)c1ccc(N2CCOCC2)c(NC(=S)NC2CC2)c1	none
COc1ccc(C)cc1Nc1nc(N)c2ccccc2n1	Kir21 block -4.9
COc1cc(/C=C(\C#N)c2nc3ccccc3s2)cc([N+](=O)[O-])c1O	KCNQ1 inh 6
CCCCc1ccc(NC(=O)CSc2nc(=O)n(CCN(CC)CC)c3c2CCC3)cc1	none
C[C@@H](NC(=O)c1[nH]cnc1C(=O)Nc1cccc(Cl)c1)c1ccccc1	none (no result: Kir21 block, KCNK9 block, hERG rescue, KCNQ1 inh, KCNQ1 act)
O=C(CNC(=O)c1ccccc1F)N/N=C/c1cc(Br)ccc1OCc1ccccc1	KCNK9 block -6.6
COc1ccc([N+](=O)[O-])cc1Nc1c2ccccc2nc2ccccc12	KCNQ1 inh 8
O=C(/C=C/c1ccccc1Cl)c1ccccc(=O)c1O	hERG rescue 16, KCNQ1 act 14
Cc1cc(C)n2nc(SC(C)C(=O)NC3CCCCC3C)nc2n1 (stereo unspecified)	none
COc1ccccc1CNCCS(=O)(=O)NCc1ccccc1	none (no result: Kir21 block, KCNK9 block, hERG rescue, KCNQ1 inh, KCNQ1 act)
COc1ccc(C(O)(C2CCCCC2)C(CN2CCOCC2)c2ccccc2)cc1 (stereo unspecified)	none
O=C(Nc1ccc(F)cc1)C1CCN(S(=O)(=O)c2cccc3nonc23)CC1	none
Cc1cc(C)nc(N2CCCC(C(=O)NCc3ccccc3)C2)n1 (stereo unspecified)	hERG rescue 5.2
CCCn1c(=O)c(C(=O)NCCc2ccc(Cl)cc2)c(O)c2ccccc21	KCNQ1 inh 7
CN(CCOc1cccc(C(F)(F)F)c1)Cc1ccccc1	none
CCN(CC)C(=O)c1[nH]cnc1C(=O)NCc1ccccc1	none (no result: Kir21 block, KCNK9 block, hERG rescue, KCNQ1 inh, KCNQ1 act)
O=C(NC1CCCCC1)C(c1ccccc1)N1CCCC1 (stereo unspecified)	none
CC(C)CC(COCc1ccc(C(F)(F)F)cc1)N1CCN(C(=O)c2ccc(C(F)(F)F)cc2)CCC1=O (stereo unspecified)	KCNK9 block -7.1
COc1cccc(NC(=O)CN(C)C(C)C(=O)NC(=O)NC2CCCCC2)c1 (stereo unspecified)	none (no result: Kir21 block, KCNK9 block, hERG rescue, KCNQ1 inh, KCNQ1 act)
COc1ccc(C(c2nnnn2C(C)(C)C)N2CCN(c3nc4ccccc4s3)CC2)cc1 (stereo unspecified)	KCNK9 block -7.1
COc1ccc(-c2csc(NC(=S)NC(=O)c3ccco3)n2)cc1	KCNQ1 act 8
COc1cccc(-c2nnc(Nc3nc4c(F)cccc4s3)o2)c1	hERG rescue 40, KCNQ1 act 35
O=C(CSc1nc2ccccc2[nH]1)N1CCCCC1	none
N#C/C(=C\c1ccc(N2CCOCC2)o1)C(=O)NC1CCCCC1	KCNQ1 inh 9

Screens: PubChem, Johns Hopkins Ion Channel Center
